Assay results reported in ChEMBL document CHEMBL1122621, “Antihypertensive activities of phenyl aminoethyl sulfides, a class of synthetic substrates for dopamine beta-hydroxylase” (J Med Chem, 1984).

B1: Dopamine beta-hydroxylase (Bos taurus), P15101 (protein)
chain: MQVPSPSVREAASMYGTAVAVFLVILVAALQGSAPAESPFPFHIPLDPEGTLELSWNISYAQETIYFQLLVRELKAGVLFGMSDRGELENADLVVLWTDRDGAYFGDAWSDQKGQVHLDSQQDYQLLRAQRTPEGLYLLFKRPFGTCDPNDYLIEDGTVHLVYGFLEEPLRSLESINTSGLHTGLQRVQLLKPSIPKPALPADTRTMEIRAPDVLIPGQQTTYWCYVTELPDGFPRHHIVMYEPIVTEGNEALVHHMEVFQCAAEFETIPHFSGPCDSKMKPQRLNFCRHVLAAWALGAKAFYYPEEAGLAFGGPGSSRFLRLEVHYHNPLVITGRRDSSGIRLYYTAALRRFDAGIMELGLAYTPVMAIPPQETAFVLTGYCTDKCTQLALPASGIHIFASQLHTHLTGRKVVTVLARDGRETEIVNRDNHYSPHFQEIRMLKKVVSVQPGDVLITSCTYNTEDRRLATVGGFGILEEMCVNYVHYYPQTQLELCKSAVDPGFLHKYFRLVNRFNSEEVCTCPQASVPEQFASVPWNSFNREVLKALYGFAPISMHCNRSSAVRFQGEWNRQPLPEIVSRLEEPTPHCPASQAQSPAGPTVLNISGGKG

Assays:
[1] = target: T1, Dopamine beta-hydroxylase (Bos taurus) (UniProt P15101); test: Compound was evaluated as substrate for Dopamine beta hydroxylase (DBH) from bovine adrenals and the enzymatic kinetic constant was reported as Kcat
T1 sequence (whole entry): B1 chain

Monoamine oxidase [2] = target: T2, Monoamine oxidase (Bos taurus, UniProt P56560+P21398); test: Compound was evaluated as substrate for monoamine oxidase (MAO) from bovine […] and the enzymatic kinetic constant was reported as Kcat; type: protein assay; settings: cattle
T2 sequence (P56560 whole entry): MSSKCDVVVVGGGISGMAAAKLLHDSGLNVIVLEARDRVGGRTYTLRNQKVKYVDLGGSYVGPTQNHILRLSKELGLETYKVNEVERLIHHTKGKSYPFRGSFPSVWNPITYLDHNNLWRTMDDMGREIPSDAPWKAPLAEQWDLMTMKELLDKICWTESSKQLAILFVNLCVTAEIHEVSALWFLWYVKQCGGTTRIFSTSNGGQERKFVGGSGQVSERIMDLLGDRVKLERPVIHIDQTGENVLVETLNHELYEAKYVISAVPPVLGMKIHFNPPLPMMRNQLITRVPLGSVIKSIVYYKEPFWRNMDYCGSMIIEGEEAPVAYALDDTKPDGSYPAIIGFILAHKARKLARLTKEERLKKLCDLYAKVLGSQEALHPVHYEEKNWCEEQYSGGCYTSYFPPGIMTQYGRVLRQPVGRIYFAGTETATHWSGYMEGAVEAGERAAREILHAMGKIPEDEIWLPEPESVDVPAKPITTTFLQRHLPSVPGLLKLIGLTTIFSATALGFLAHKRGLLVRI
T2 sequence (P21398 whole entry): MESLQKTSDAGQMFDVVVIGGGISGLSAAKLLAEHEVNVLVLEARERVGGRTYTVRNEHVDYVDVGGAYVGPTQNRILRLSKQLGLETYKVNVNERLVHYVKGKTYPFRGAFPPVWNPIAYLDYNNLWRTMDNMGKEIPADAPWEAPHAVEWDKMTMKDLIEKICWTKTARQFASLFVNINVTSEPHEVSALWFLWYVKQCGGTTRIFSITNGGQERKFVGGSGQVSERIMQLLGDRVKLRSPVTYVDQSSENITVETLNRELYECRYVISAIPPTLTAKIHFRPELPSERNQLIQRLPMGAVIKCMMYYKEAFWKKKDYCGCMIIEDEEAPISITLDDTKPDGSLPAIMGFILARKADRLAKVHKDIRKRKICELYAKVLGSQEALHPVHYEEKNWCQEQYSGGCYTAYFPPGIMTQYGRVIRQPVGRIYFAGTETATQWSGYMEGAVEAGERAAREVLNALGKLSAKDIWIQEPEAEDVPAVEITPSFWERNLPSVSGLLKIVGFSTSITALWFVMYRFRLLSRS
Outline: (§1)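 Bovine MAO, a mixed A/B isozyme preparation, commercial. Oxygen monitor assay in 0.1 M potassium phosphate pH 7.2, air-saturated, 37 °C. kcat and Km from computer fit to hyperbolic Michaelis-Menten equation. kcat based on total protein, assuming MW 290 000.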

monoamine oxidase (MAO) = target: T3, monoamine oxidase (MAO) (Bos taurus, UniProt P21398+P56560); test: Compound was evaluated as substrate for monoamine oxidase (MAO) from bovine […] and the enzymatic kinetic constant was reported as Km; type: protein assay; settings: cattle; outline: as §1
T3 sequence (P56560 whole entry): T2 sequence (P56560 whole entry)
T3 sequence (P21398 whole entry): T2 sequence (P21398 whole entry)

[3] = Ratio of the kinetic parameter Kcat to the Km on substrate […] from bovine adrenals; type: tissue-based; settings: Adrenal gland
[4] = Ratio of the kinetic parameter Kcat to the Km on substrate dopamine monoamine oxidase
Monoamine oxidase [5] = target: T2, Monoamine oxidase; test: Compound was evaluated as substrate for monoamine oxidase (MAO) from bovine […] and the enzymatic kinetic constant was reported as Kcat; c = Compounds displayed no trace of substrate activity even at high enzyme concentrations; type: protein assay; settings: cattle; outline: as §1
Monoamine oxidase [6] = target: T2, Monoamine oxidase; test: Compound was evaluated as substrate for monoamine oxidase (MAO) from bovine […] and the enzymatic kinetic constant was reported as Km; c = Compounds displayed no trace of substrate activity even at high enzyme concentrations; type: protein assay; settings: cattle; outline: as §1
[7] = Ratio of the kinetic parameter Kcat to the Km on substrate dopamine monoamine oxidase; c = Compounds displayed no trace of substrate activity even at high enzyme concentrations
[8] = substrate: CC(N)CSc1ccc(O)cc1; test: (§2) Compound was evaluated as substrate for Dopamine beta hydroxylase (DBH) from bovine adrenals and the enzymatic kinetic constant was reported as Km; type: tissue-based; settings: Adrenal gland
[9] = substrate: CC(N)CSc1ccccc1; test: as §2; type: tissue-based; settings: Adrenal gland
[10] = substrate: NCCCc1ccccc1; test: as §2; type: tissue-based; settings: Adrenal gland
[11] = substrate: NCCSc1ccc(O)cc1; test: as §2; type: tissue-based; settings: Adrenal gland
[12] = substrate: NCCSc1ccccc1; test: as §2; type: tissue-based; settings: Adrenal gland
[13] = substrate: NCCc1ccc(O)cc1; test: as §2; type: tissue-based; settings: Adrenal gland
[14] = substrate: NCCc1ccccc1; test: as §2; type: tissue-based; settings: Adrenal gland

Molecule	k cat [1] [s⁻¹]	k cat (Monoamine oxidase [2]) [s⁻¹]	Km (monoamine oxidase (MAO)) [mM]	Ratio [3] [M⁻¹ s⁻¹]	Ratio [4] [M⁻¹ s⁻¹]	further results
NCCc1ccccc1 [PHENETHYLAMINE]	65	0.23	2.2	9300	100	
CC(N)CSc1ccc(O)cc1 (racemic)	44			6700		k cat (Monoamine oxidase [5]): No activity; Km (Monoamine oxidase [6]): No activity; Ratio [7]: No activity
NCCCc1ccccc1	12	0.17	0.29	590	580	
NCCSc1ccc(O)cc1	36	0.22	0.049	8300	4500	
CC(N)CSc1ccccc1 (racemic)	20			1000		k cat (Monoamine oxidase [5]): No activity; Km (Monoamine oxidase [6]): No activity; Ratio [7]: No activity
NCCc1ccc(O)cc1	85			42000		
NCCSc1ccccc1	39	0.43	0.055	2300	7300	
B1						Km [8]: 6.5 mM; Km [9]: 19.1 mM; Km [10]: 20.4 mM; Km [11]: 4.4 mM; Km [12]: 17.2 mM; Km [13]: 2 mM; Km [14]: 7 mM
